Measurements: ChEMBL document CHEMBL3102840, “Synthesis and anti-proliferative activity of aromatic substituted 5-((1-benzyl-1H-indol-3-yl)methylene)-1,3-dimethylpyrimidine-2,4,6(1H,3H,5H)-trione analogs against human tumor cell lines” (2014)

Experiments:
Type in all cases: functional
[1] = test system: T47D; test: Cytotoxicity against human T47D cells after 48 hrs by SRB assay
In short: (§1)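 Five-dose run from the sixty-line panel, at 10−4, 10−5, 10−6, 10−7 and 10−8 M. SRB-stain OD is read just before compound addition, after 48 hrs of exposure, and in vehicle controls, giving percentage growth; negative growth indicates cytotoxicity. GI50 is the concentration giving 50% reduction in net protein increase versus control cells. LC50 is the concentration lethal to 50% of cells.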

[2] = test system: TK-10; test: Cytotoxicity against human TK10 cells assessed as growth inhibition at 10 uM after 48 hrs by SRB assay; conditions: TK-10, 48 h, read-out: GI
In short: (§2)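 Single-dose screen at 10µM across the sixty-cell-line panel. Percentage growth is derived from SRB-stain OD taken just before compound exposure, after 48 hrs exposure, and in vehicle-treated controls. Negative values indicate cytotoxicity.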

[3] = test system: BT-549; test: Cytotoxicity against human BT549 cells after 48 hrs by SRB assay; conditions: BT-549, 48 h; for CC50: read-out: LC50 (the source's name); in short: as §1
[4] = test system: SK-OV-3; test: Cytotoxicity against human SKOV3 cells after 48 hrs by SRB assay; conditions: SK-OV-3, 48 h; in short: as §1
[5] = test system: MDA-MB-435; test: Cytotoxicity against human MDA-MB-435 cells after 48 hrs by SRB assay; conditions: MDA-MB-435, 48 h; in short: as §1
[6] = test system: SN12C; test: Cytotoxicity against human SN12C cells after 48 hrs by SRB assay; conditions: for CC50: read-out: LC50 (the source's name); in short: as §1
[7] = test system: A498; test: Cytotoxicity against human A498 cells after 48 hrs by SRB assay; conditions: A498, 48 h; in short: as §1
[8] = test system: MCF7; test: Cytotoxicity against human MCF7 cells after 48 hrs by SRB assay; conditions: MCF7, 48 h; in short: as §1
[9] = test system: MDA-MB-468; test: Cytotoxicity against human MDA-MB-468 cells after 48 hrs by SRB assay; conditions: MDA-MB-468, 48 h; in short: as §1
[10] = Cytotoxicity against human OVCAR5 cells assessed as growth inhibition at 10 uM after 48 hrs by SRB assay; conditions: OVCAR-5, 48 h, read-out: GI; in short: as §2
[11] = Cytotoxicity against human OVCAR5 cells after 48 hrs by SRB assay; conditions: OVCAR-5, 48 h; for CC50: read-out: LC50 (the source's name); in short: as §1
[12] = Cytotoxicity against human NCI-ADR-RES cells after 48 hrs by SRB assay; conditions: for CC50: read-out: LC50 (the source's name); in short: as §1
[13] = test system: K562; test: Cytotoxicity against human K562 cells after 48 hrs by SRB assay; conditions: K562, 48 h; for CC50: read-out: LC50 (the source's name); in short: as §1
[14] = test system: 786-0; test: Cytotoxicity against human 786-0 cells after 48 hrs by SRB assay; conditions: 786-0, 48 h; in short: as §1
[15] = test system: HCT-116; test: Cytotoxicity against human HCT116 cells after 48 hrs by SRB assay; conditions: HCT-116, 48 h; in short: as §1
[16] = test system: HOP-62; test: Cytotoxicity against human HOP62 cells after 48 hrs by SRB assay; conditions: HOP-62, 48 h; for CC50: read-out: LC50 (the source's name); in short: as §1
[17] = test system: TK-10; test: Cytotoxicity against human TK10 cells after 48 hrs by SRB assay; conditions: TK-10, 48 h; for CC50: read-out: LC50 (the source's name); in short: as §1
[18] = test system: RXF 393; test: Cytotoxicity against human RXF393 cells after 48 hrs by SRB assay; conditions: RXF 393, 48 h; in short: as §1
[19] = test system: A498; test: Cytotoxicity against human A498 cells assessed as growth inhibition at 10 uM after 48 hrs by SRB assay; conditions: A498, 48 h, read-out: GI; in short: as §2
[20] = test system: OVCAR-8; test: Cytotoxicity against human OVCAR8 cells after 48 hrs by SRB assay; conditions: OVCAR-8, 48 h; for CC50: read-out: LC50 (the source's name); in short: as §1
[21] = test system: SK-MEL-2; test: Cytotoxicity against human SK-MEL-2 cells after 48 hrs by SRB assay; conditions: SK-MEL-2, 48 h; in short: as §1
[22] = test system: COLO 205; test: Cytotoxicity against human COLO205 cells after 48 hrs by SRB assay; conditions: COLO 205, 48 h; for CC50: read-out: LC50 (the source's name); in short: as §1
[23] = test system: SK-MEL-5; test: Cytotoxicity against human SK-MEL-5 cells after 48 hrs by SRB assay; conditions: SK-MEL-5, 48 h; in short: as §1
[24] = test system: SW-620; test: Cytotoxicity against human SW620 cells after 48 hrs by SRB assay; conditions: SW-620, 48 h; for CC50: read-out: LC50 (the source's name); in short: as §1
[25] = test system: MDA-MB-468; test: Cytotoxicity against human MDA-MB-468 cells assessed as growth inhibition at 10 uM after 48 hrs by SRB assay; conditions: MDA-MB-468, 48 h, read-out: GI; in short: as §2
[26] = test system: SNB-19; test: Cytotoxicity against human SNB19 cells after 48 hrs by SRB assay; conditions: SNB-19, 48 h; in short: as §1
[27] = test system: LOX IMVI; test: Cytotoxicity against human LOXIMVI cells after 48 hrs by SRB assay; conditions: for CC50: read-out: LC50 (the source's name); in short: as §1
[28] = test system: SF-295; test: Cytotoxicity against human SF295 cells after 48 hrs by SRB assay; conditions: SF-295, 48 h; in short: as §1
[29] = test system: NCI-H226; test: Cytotoxicity against human NCI-H226 cells after 48 hrs by SRB assay; conditions: NCI-H226, 48 h; for CC50: read-out: LC50 (the source's name); in short: as §1
[30] = test system: NCI-H23; test: Cytotoxicity against human NCI-H23 cells after 48 hrs by SRB assay; conditions: NCI-H23, 48 h; in short: as §1
[31] = test system: UACC-62; test: Cytotoxicity against human UACC62 cells after 48 hrs by SRB assay; conditions: UACC-62, 48 h; in short: as §1
[32] = test system: NCI-H460; test: Cytotoxicity against human NCI-H460 cells after 48 hrs by SRB assay; conditions: NCI-H460, 48 h; for CC50: read-out: LC50 (the source's name); in short: as §1
[33] = Cytotoxicity against human UACC257 cells after 48 hrs by SRB assay; conditions: UACC-257, 48 h; for CC50: read-out: LC50 (the source's name); in short: as §1
[34] = test system: IGROV-1; test: Cytotoxicity against human IGROV1 cells after 48 hrs by SRB assay; conditions: IGROV-1, 48 h; for CC50: read-out: LC50 (the source's name); in short: as §1
[35] = test system: SR; test: Cytotoxicity against human SR cells after 48 hrs by SRB assay; in short: as §1
[36] = test system: NCI-H226; test: Cytotoxicity against human NCI-H226 cells assessed as growth inhibition at 10 uM after 48 hrs by SRB assay; conditions: NCI-H226, 48 h, read-out: GI; in short: as §2
[37] = test system: MDA-MB-231; test: Cytotoxicity against human MDA-MB-231 cells after 48 hrs by SRB assay; conditions: MDA-MB-231, 48 h; for CC50: read-out: LC50 (the source's name); in short: as §1

Cc1ccc(Cn2cc(C=C3C(=O)N(C)C(=O)N(C)C3=O)c3ccccc32)cc1
GI50 [1]: 5 µM | LC50 [1]: > 100 µM | inhibition of growth at 10 µM [2]: -4% | GI50 [3]: 13.5 µM | CC50 [3]: > 100 µM | GI50 [4]: 23.7 µM | LC50 [4]: > 100 µM | LC50 [5]: > 100 µM | GI50 [6]: > 100 µM | CC50 [6]: > 100 µM | GI50 [7]: 0.12 µM | LC50 [7]: 0.69 µM | GI50 [8]: 6.76 µM | LC50 [8]: > 100 µM | GI50 [9]: 0.03 µM | LC50 [9]: 0.62 µM | inhibition of growth at 10 µM [10]: -23% | GI50 [11]: 0.07 µM | CC50 [11]: > 100 µM | GI50 [12]: 6.23 µM | CC50 [12]: > 100 µM | GI50 [13]: 2.23 µM | CC50 [13]: > 100 µM | GI50 [14]: 22.1 µM | LC50 [14]: > 100 µM | GI50 [15]: 5.45 µM | LC50 [15]: > 100 µM | GI50 [16]: 7.44 µM | CC50 [16]: > 100 µM | GI50 [17]: 0.28 µM | CC50 [17]: > 100 µM | GI50 [18]: 15.2 µM | LC50 (lethal concentration, 50%) [18]: > 100 µM | inhibition of growth at 10 µM [19]: -91% | GI50 [20]: > 100 µM | CC50 [20]: > 100 µM | GI50 [21]: 3.36 µM | GI50 [22]: 1.89 µM | CC50 [22]: > 100 µM | GI50 [23]: 9.17 µM | LC50 [23]: > 100 µM | CC50 [24]: > 100 µM | inhibition of growth at 10 µM [25]: -62% | GI50 [26]: 26.8 µM | LC50 [26]: > 100 µM | GI50 [27]: 27.8 µM | CC50 [27]: > 100 µM | GI50 [28]: 2.02 µM | LC50 [28]: > 100 µM | GI50 [29]: 1.95 µM | CC50 [29]: > 100 µM | GI50 [30]: 8.19 µM | LC50 [30]: > 100 µM | GI50 [31]: 2.42 µM | LC50 [31]: > 100 µM | GI50 [32]: 0.91 µM | CC50 [32]: > 100 µM | GI50 [33]: 2.02 µM | CC50 [33]: > 100 µM | GI50 [34]: 2.95 µM | CC50 [34]: > 100 µM | GI50 [35]: 1.89 µM | LC50 (lethal concentration, 50%) [35]: > 100 µM | inhibition of growth at 10 µM [36]: -63% | GI50 [37]: 13.6 µM | CC50 [37]: > 100 µM

COc1ccc(Cn2cc(C=C3C(=O)N(C)C(=O)N(C)C3=O)c3ccccc32)cc1
GI50 [1]: 3.53 µM | LC50 [1]: > 100 µM | inhibition of growth at 10 µM [2]: -12% | GI50 [3]: 4.94 µM | CC50 [3]: > 100 µM | GI50 [4]: 5.03 µM | LC50 [4]: > 100 µM | GI50 [5]: 3.29 µM | LC50 [5]: > 100 µM | GI50 [6]: 12.5 µM | CC50 [6]: > 100 µM | GI50 [7]: 0.06 µM | LC50 [7]: 5.27 µM | GI50 [8]: 5.26 µM | LC50 [8]: > 100 µM | GI50 [9]: 0.04 µM | LC50 [9]: 0.76 µM | inhibition of growth at 10 µM [10]: -38% | GI50 [11]: 0.02 µM | CC50 [11]: > 100 µM | GI50 [12]: 3.59 µM | CC50 [12]: > 100 µM | GI50 [13]: 2.18 µM | CC50 [13]: > 100 µM | GI50 [14]: 11.2 µM | LC50 [14]: > 100 µM | GI50 [15]: 5.01 µM | LC50 [15]: > 100 µM | GI50 [16]: 6.22 µM | CC50 [16]: > 100 µM | GI50 [17]: 0.1 µM | CC50 [17]: 72.5 µM | GI50 [18]: 14.8 µM | LC50 (lethal concentration, 50%) [18]: > 100 µM | inhibition of growth at 10 µM [19]: -92% | GI50 [20]: 13.4 µM | CC50 [20]: 88.6 µM | GI50 [21]: 2.78 µM | GI50 [22]: 0.63 µM | CC50 [22]: 45.3 µM | GI50 [23]: 5.08 µM | LC50 [23]: 64.4 µM | GI50 [24]: 6.89 µM | CC50 [24]: > 100 µM | inhibition of growth at 10 µM [25]: -65% | GI50 [26]: 15.8 µM | LC50 [26]: > 100 µM | GI50 [27]: 5.45 µM | CC50 [27]: > 100 µM | GI50 [28]: 1.54 µM | LC50 [28]: > 100 µM | GI50 [29]: 1.44 µM | CC50 [29]: 53.9 µM | GI50 [30]: 4.67 µM | LC50 [30]: > 100 µM | GI50 [31]: 0.9 µM | LC50 [31]: 68 µM | GI50 [32]: 0.81 µM | CC50 [32]: 82.8 µM | GI50 [33]: 1.54 µM | CC50 [33]: 38.2 µM | GI50 [34]: 1.93 µM | CC50 [34]: > 100 µM | GI50 [35]: 5.43 µM | LC50 (lethal concentration, 50%) [35]: > 100 µM | inhibition of growth at 10 µM [36]: -55% | GI50 [37]: 5.86 µM | CC50 [37]: > 100 µM
